The source made the active and inactive calls. No cut-off for these calls is given here.
How the values were obtained:
[1] = target: T1, N-lysine methyltransferase KMT5A (Homo sapiens) (UniProt Q9NQR1); assay: Binding affinity to wild type SETD8 catalytic domain (unknown origin) (234 to 380 residues) expressed in Escherichia coli assessed as covalent adduct formation at 20 to 200 uM incubated for 3 hrs by LC-MSD-TOF analysis; details: dose 20-200 µM
T1 sequence (whole entry): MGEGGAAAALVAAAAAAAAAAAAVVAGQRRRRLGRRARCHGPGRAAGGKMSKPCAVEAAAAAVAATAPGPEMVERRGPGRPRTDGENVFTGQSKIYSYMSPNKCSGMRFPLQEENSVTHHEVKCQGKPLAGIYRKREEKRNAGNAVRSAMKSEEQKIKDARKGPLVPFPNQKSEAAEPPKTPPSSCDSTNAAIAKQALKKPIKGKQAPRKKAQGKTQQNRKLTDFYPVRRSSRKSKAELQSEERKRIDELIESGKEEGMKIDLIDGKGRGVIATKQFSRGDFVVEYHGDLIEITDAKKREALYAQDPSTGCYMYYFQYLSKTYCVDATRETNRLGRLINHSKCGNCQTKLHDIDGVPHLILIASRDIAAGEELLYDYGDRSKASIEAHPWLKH

[2] = target: T2, N-lysine methyltransferase KMT5A (Homo sapiens, UniProt Q9NQR1); assay: Inhibition of recombinant SETD8 catalytic domain (unknown origin) (232 to 393 residues) expressed in Escherichia coli assessed as reduction in incorporation of [3H]-labeled methyl group into biotinylated H4 (1 to 24) peptide measured after 1 hr using [3H-SAM] by scintillation proximity assay
T2 sequence (Q9NQR1 whole entry): T1 sequence (whole entry)

[3] = target: T2, N-lysine methyltransferase KMT5A; assay: Inhibition of recombinant SETD8 catalytic domain (unknown origin) (232 to 393 residues) expressed in Escherichia coli assessed as reduction in incorporation of [3H]-labeled methyl group into biotinylated H4 (1 to 24) peptide measured after 5 hrs using [3H-SAM] by scintillation proximity assay
How it was run: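 SETD8 catalytic domain (residues 232–393) was expressed in E. coli and purified. Compound was preincubated with the enzyme for a set time (1 h or 5 h) before a scintillation proximity methylation assay. IC50 was taken from a fitted concentration–response curve.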

[4] = target: N-lysine methyltransferase SMYD2 (Homo sapiens) (UniProt Q9NRG4); assay: Binding affinity to SMYD2 (unknown origin) by mass-spectrometric analysis
[5] = target: T3, Histone-lysine N-methyltransferase SMYD3 (Homo sapiens) (UniProt Q9H7B4); assay: Binding affinity to SMYD3 (unknown origin) by mass-spectrometric analysis
T3 sequence (whole entry): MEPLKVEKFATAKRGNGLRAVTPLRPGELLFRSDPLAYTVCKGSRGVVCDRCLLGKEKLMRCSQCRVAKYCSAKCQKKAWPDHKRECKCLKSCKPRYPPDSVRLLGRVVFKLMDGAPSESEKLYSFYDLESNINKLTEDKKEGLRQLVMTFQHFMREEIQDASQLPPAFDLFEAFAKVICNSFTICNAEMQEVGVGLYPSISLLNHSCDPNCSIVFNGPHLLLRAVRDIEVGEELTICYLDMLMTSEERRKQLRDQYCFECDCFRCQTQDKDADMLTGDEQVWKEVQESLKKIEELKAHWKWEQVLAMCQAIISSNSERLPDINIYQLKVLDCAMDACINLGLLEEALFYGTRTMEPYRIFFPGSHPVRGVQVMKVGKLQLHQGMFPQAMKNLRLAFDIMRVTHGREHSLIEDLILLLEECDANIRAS

[6] = target: T1, N-lysine methyltransferase KMT5A (Homo sapiens); assay: (§1) Inhibition of wild type SETD8 catalytic domain (unknown origin) (234 to 380 residues) expressed in Escherichia coli assessed as compound-adduct dimer formation by measuring residual activity at 20 to 200 uM using varying levels of biotinylated H4 (1 to 24) peptide substrate measured after 1 hr in presence of [3H-SAM] by scintillation counting assay; details: dose 20-200 µM
How it was run: (§2)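 The adduct was purified by gel filtration, giving monomer and dimer fractions that interconvert after a short time. Each fraction was tested in the enzymatic assay, and residual activity was expressed relative to wild-type SETD8.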

[7] = Permeability of compound; type: ADME; details: not told; read-out: permeability
Homo sapiens [8] = species on record: Homo sapiens; assay: Binding affinity to human recombinant N-terminal His-tagged SETD8 C311S mutant (234 to 380 residues) expressed in Escherichia coli assessed as covalent adduct formation at 20 to 200 uM incubated for 3 hrs by LC-MSD-TOF analysis; details: dose 20-200 µM
Homo sapiens [9] = species on record: Homo sapiens; assay: Binding affinity to human recombinant N-terminal His-tagged SETD8 C343S mutant (234 to 380 residues) expressed in Escherichia coli assessed as covalent adduct formation at 20 to 200 uM incubated for 3 hrs by LC-MSD-TOF analysis; details: dose 20-200 µM
[10] = target: Histone-lysine N-methyltransferase EZH2 (Homo sapiens) (UniProt Q15910); assay: Binding affinity to PRC2 (unknown origin) by mass-spectrometric analysis
[11] = Efflux ratio of compound; type: ADME; details: not told
[12] = target: T1, N-lysine methyltransferase KMT5A (Homo sapiens); assay: Inhibition of SETD8 in human HeLa cells assessed as reduction in monomethylation of H4K20 up to 10 uM; type: cell-based; details: dose microM <=10
[13] = target: T1, N-lysine methyltransferase KMT5A (Homo sapiens); assay: as §1, with “monomer” for “dimer”; details: dose 20-200 µM; how it was run: as §2
[14] = target: T1, N-lysine methyltransferase KMT5A (Homo sapiens); assay: Binding affinity to wild type SETD8 catalytic domain (unknown origin) (234 to 380 residues) expressed in Escherichia coli assessed as covalent adduct formation at 20 to 200 uM incubated for 3 hrs in presence of GSH by LC-MSD-TOF analysis; details: dose 20-200 µM

Sequence of N-lysine methyltransferase SMYD2 (Homo sapiens) (Q9NRG4 whole entry): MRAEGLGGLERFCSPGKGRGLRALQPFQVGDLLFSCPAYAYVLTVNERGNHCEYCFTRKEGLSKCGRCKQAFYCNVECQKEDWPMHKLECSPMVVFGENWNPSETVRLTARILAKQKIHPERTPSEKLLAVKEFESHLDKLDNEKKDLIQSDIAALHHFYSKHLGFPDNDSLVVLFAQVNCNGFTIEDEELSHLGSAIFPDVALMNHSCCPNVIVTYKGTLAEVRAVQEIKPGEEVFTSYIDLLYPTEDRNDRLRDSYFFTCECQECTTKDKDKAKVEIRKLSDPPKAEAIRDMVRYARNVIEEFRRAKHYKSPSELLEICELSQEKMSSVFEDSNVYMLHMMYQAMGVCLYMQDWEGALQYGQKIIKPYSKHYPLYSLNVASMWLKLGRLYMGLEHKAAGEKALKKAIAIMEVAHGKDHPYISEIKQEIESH
Sequence of Histone-lysine N-methyltransferase EZH2 (Homo sapiens) (Q15910 whole entry, looked up): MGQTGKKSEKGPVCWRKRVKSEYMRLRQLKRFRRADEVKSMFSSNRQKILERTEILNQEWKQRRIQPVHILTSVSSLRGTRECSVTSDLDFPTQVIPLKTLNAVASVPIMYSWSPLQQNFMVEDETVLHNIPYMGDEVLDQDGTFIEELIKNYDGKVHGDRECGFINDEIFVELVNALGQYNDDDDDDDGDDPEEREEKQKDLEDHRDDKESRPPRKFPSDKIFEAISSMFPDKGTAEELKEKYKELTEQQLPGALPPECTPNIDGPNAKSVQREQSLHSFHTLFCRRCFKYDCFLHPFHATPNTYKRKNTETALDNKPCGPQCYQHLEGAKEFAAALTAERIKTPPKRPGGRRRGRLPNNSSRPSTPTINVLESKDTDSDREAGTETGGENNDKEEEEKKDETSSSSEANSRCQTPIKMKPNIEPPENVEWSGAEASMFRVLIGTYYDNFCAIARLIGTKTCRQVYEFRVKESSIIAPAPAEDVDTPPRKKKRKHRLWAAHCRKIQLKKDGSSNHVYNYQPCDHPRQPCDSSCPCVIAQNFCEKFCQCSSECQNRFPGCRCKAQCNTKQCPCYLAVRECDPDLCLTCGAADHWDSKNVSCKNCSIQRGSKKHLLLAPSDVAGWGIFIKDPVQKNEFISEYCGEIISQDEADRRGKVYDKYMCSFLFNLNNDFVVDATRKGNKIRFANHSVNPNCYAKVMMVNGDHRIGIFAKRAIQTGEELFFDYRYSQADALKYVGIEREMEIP

Activity [1] | IC50 [2] | IC50 [3] | Activity [4] | Activity [5] | Activity [6] | Papp [7] | Activity (Homo sapiens [8]) | Activity (Homo sapiens [9]) | Activity [10] | efflux ratio [11] | inhibition [12] | Activity [13] | Activity [14] | Structure (SMILES)
inactive | > 200 µM |  |  |  |  |  |  |  |  |  |  |  |  | C=CC(=O)NCCCN(C)c1nc(N2CCCC2)nc2cc(OC)c(OC)cc12
Active | 6.9 µM | 0.804 µM | inactive | inactive | 10% | 0.44 ×10⁻⁶ cm/s | inactive | Active | inactive | 137 | inactive | 10% | Active | C=CC(=O)NCCCNc1nc(N2CCCC2)nc2cc(OC)c(OC)cc12
